High-throughput results as filed in PubChem BioAssay.
Dynein transport: inhibitors of GR-EGFP nuclear translocation, primary screen, dynein cargo transport inhibitor project, imaging, high-content, 3617.4 mouse cells; test concentration mostly 20 µM; stimulated with dexamethasone, 1 µM; hits give low values; z-score, hits read low; 220,000 tested, 0.47% active; AID 1381, 2008;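 active means plate z-score of nuclear minus cytoplasmic receptor signal below a set negative limit, without overly bright fluorescence or cell loss, cut at about -3.5 in these data, passing the limit was not always enough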;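 further: z-score of nuclear minus cytoplasmic ring GR-EGFP intensity difference per well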
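Also added: dexamethasone, 1.0 µM final. Medium: tet-free, stripped-serum medium. Detection: fixed, Hoechst-stained cells imaged at 10x for EGFP. Read-out: nuclear-to-cytoplasmic GR-EGFP distribution per well. Times: induction 48 h, compound 1 h, agonist 30 min.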
EP2 antag: human EP2 receptor antagonists, primary screen, TR-FRET cAMP, C6 glioma cells; Prostaglandin E2 receptor EP2 subtype (Homo sapiens), P43116; C6 glioma cells expressing human EP2; cells stimulated with saturating PGE2; inhibition, % at 25 µM; 260,000 tested, 0.52% active; AID 1422, 2008;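 active means percent inhibition above 40 after rounding to a whole number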;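 further: rat C6 glioma host cells with rolipram phosphodiesterase inhibitor present; the protocol text gives 20 µM as final concentration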
Target sequence (P43116 whole entry, looked up): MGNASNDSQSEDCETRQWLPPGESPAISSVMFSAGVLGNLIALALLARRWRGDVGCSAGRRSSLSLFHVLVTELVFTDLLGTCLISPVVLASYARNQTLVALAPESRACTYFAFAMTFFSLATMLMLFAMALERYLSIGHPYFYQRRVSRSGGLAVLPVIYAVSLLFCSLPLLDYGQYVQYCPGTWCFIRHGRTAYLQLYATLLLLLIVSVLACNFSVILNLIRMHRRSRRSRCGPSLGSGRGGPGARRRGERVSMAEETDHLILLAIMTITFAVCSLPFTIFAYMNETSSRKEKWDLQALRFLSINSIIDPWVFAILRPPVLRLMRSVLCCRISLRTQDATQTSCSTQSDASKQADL
Hsp70 act: Hsp70 transcriptional activators, primary screen, cell-based, HeLa, Hsp70 promoter luciferase, luminescence, 10 µM. HeLa Hsp70 promoter luciferase reporter; scaled: vehicle 0, proteasome-inhibitor control 100%. activation, % at 10 µM. 200,000 tested, 0.04% active;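 active means activation above the mean across all tested compounds plus 3 SD, cutoff set per campaign, cut at about 5.5% in these data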;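 further: 100% = MG132 at 30 µM as the positive control and 0% = DMSO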
EP2 modulator: EP2 receptor modulators, cAMP readout, primary screen, cell-based, HTRF cAMP, PGE2 stimulation; EP2-expressing cells, cAMP HTRF FRET, PGE2 co-stimulation; AID 940, 2007; induction, % at 25 µM; Prostaglandin E2 receptor EP2 subtype (Homo sapiens), P43116; 260,000 tested, 0.83% active;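 active means compounds whose cAMP rise, as percent of the full-agonist control response, exceeds 60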;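 further: rat C6 glioma line stably carrying human EP2 under a CMV promoter; the protocol text gives 20 µM as final concentration; 100% = response of wells given 1 µM PGE2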
The depositor's hits bear a star; x = no result given; ! = not active in a repeat. Compounds with a hit are over-represented: about 1.7% of the library has one in this group of screens.

SMILES	Dynein transport	EP2 antag	Hsp70 act	EP2 modulator
CC1(C)C2CC[C@]3(C)C(CC=C4[C@@H]5C[C@@](C)(CO)[C@@H](O)C[C@]5(C(=O)O)CC[C@]43C)[C@@]2(C)CC[C@@H]1O (some centres not stated)	x	16.8	x	x
CCN(C(=O)C1CC1)c1nc(-c2ccc(C)cc2)cs1	x	7.1	x	4.1
c1ccc2nc(N3CCCC3)c(N3CCCC3)nc2c1	-0.595	11.0	-0.2	68.0*!
CN(Cc1ccccc1)C(=O)CC(c1ccccc1)c1cc(Cl)ccc1O (configuration not stated)	-0.443	x	-0.2	61.3*
CN(C)CCCN1CCC2(CCC(C(C)(C)C)CC2)CC1	x	51.0*	x	21.7
C/C(Cl)=C/CSc1nc2c(c(=O)n(C)c(=O)n2C)n1Cc1ccc(F)cc1	x	12.1	x	41.8
Cc1ccc(N=Nc2[nH]c3ccccc3c2O)cc1	-0.528	17.3	1.1	25.9
O=C(CSc1nnc(Cn2nnc(-c3ccccc3)n2)n1-c1ccccc1)Nc1ccccc1	1.1	5.6	-0.3	25.6
CCCn1c(=O)c(C(=O)NCc2ccncc2)c(O)c2ccccc21	-0.696	16.1	-0.5	55.8
CC(C)C1C(C#N)=C(N)Oc2n[nH]c(-c3ccc4ccccc4c3)c21 (configuration not stated)	-0.189	133.1*	0.0	-33.0
Cc1ccc(C)c(NC(=O)c2cc(-c3ccccc3)nn2-c2ccccc2)c1	-0.0215	2.1	-0.4	63.5*
Cc1cc(C(C)(C)C)oc1C(=O)N(CC(=O)NC1CCCC1)c1c(C)cccc1C	-0.604	11.2	-0.4	64.0*
CCn1c(SCC(=O)NCCc2ccccc2)nnc1-c1cc2ccccc2cc1O	x	24.2	x	-46.5
COc1ccc(-c2cc(C(F)(F)F)nc(SCC(=O)N3CCN(C)CC3)n2)cc1	x	6.6	x	-12.4
O=C(C1CCCC1)N1CCC[C@H](Cn2nc(-c3cccs3)ccc2=O)C1	x	7.7	x	-54.7
O=C1C(Cl)=C(Sc2nnc3c4ccccc4c4ccccc4c3n2)C(=O)c2ccccc21	x	58.4*	x	-45.8
Cc1nc2c(c(=O)[nH]1)CCN(C(=O)CCn1ncc3ccccc31)C2	x	4.0	x	-2.5
CC1=C(C)/C(=N\OS(=O)(=O)c2ccc(C)cc2)C=CC1=O	-3.65*	24.3	2.9	-57.8
COc1ccccc1CNC(=O)c1csc(Cc2ccc(Cl)cc2)n1	1.58	14.6	-0.1	62.1*
OC1(c2ccccc2F)CCN(Cc2cnc(N3CCOCC3)nc2)CC1	x	9.5	x	-58.2
C[C@@H]1CN(Cc2ccco2)CCN1C(=O)c1cnccn1	x	x	x	-40.8
CCOC(=O)Cn1nc2c(C)cc3cc(OC)ccc3n2c1=O	x	7.4	x	-20.4
COc1ccc(Nc2nc3ccccc3nc2-n2nc(C)cc2C)cc1	0.0471	9.5	-0.3	65.3*
O=C1ON=C(c2ccccc2)/C1=C/c1ccc(OS(=O)(=O)c2ccccc2)cc1	-4.02*	-0.7	-0.2	5.7
N=C(N)c1ccc(N=Nc2c(O)ccc3c2[nH]c2ccccc23)cc1	x	50.6*	x	-23.1
SMILES	Dynein transport	EP2 antag	Hsp70 act	EP2 modulator
CCOc1ccc(NC(=O)c2ccc(NC(=S)NC3CCCCC3)cc2)cc1	1.69	4.8	-0.4	-41.2
Cc1ccc2c(c1)N(CC(=O)N1c3ccccc3Sc3ccccc31)C(=O)CO2	x	9.0	x	63.2*
CC(C)N1CCN(C(=O)CCC2CCCC2)CC1	x	7.2	x	-0.6
O=C(Cn1nc(C(F)(F)F)c2cccn2c1=O)N1CCOCC1	x	6.7	x	-44.7
Cc1ccc(S(=O)(=O)Oc2cc(S(=O)(=O)O)cc3cc(S(=O)(=O)O)cc(N)c23)cc1	x	60.8*	x	31.8
O=C(CN1C(=O)NC2(CCCC2)C1=O)Nc1ccc(S(=O)(=O)N2CCOCC2)cc1	2.74	4.1	-0.1	60.6*
O=C(CN1CCN(c2ccccc2)CC1)N1CCCc2ccccc21	x	12.5	x	-34.2
Cc1c(C(=O)O)sc(=S)n1-c1ccc(Cl)cc1	-0.697	7.2	-0.2	10.0
